Measurements from ChEMBL document CHEMBL1147630, “New PDMP analogues inhibit process outgrowth in an insect cell line” (Bioorg Med Chem Lett, 2004).
Active and inactive are the calls of the source. The calls are words filed in the database; no cut-off is given here.

Tests used:
[1] = test system: MRRL-CH1; assay: Inhibitory effect on outgrowth of MRRL-CH1 cell line at 1 uM concentration; No Effect; format: functional, cell-based; details: Manduca sexta
Procedure, shortened: (§1)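 Embryonic Manduca sexta MRRL-CH1 cells, grown attached in DL medium in room air. Analogue in DMSO was added to well cultures 2–4 days after seeding, for 48 h. Drug was then diluted 16-fold by two medium exchanges, and cells were followed for 6 more days. Neurite outgrowth and reversibility were judged from photographs taken at 0, 24 and 48 h of exposure and at 24, 48 and 144 h after removal. Duplicates, with DMSO vehicle control.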

[2] = test system: MRRL-CH1; assay: Inhibitory effect on outgrowth of MRRL-CH1 cell line at 0.5 uM concentration; No Effect; format: functional, cell-based; details: Manduca sexta; procedure, shortened: as §1
[3] = test system: SH-SY5Y; assay: Concentration required to inhibit neurite outgrowth in SH-SY5Y cell line; format: functional, cell-based
[4] = organism: Rattus norvegicus; assay: Concentration required to reduce the length of total axon plexus in rat embryonic hippocampal neurons; format: functional
[5] = test system: MRRL-CH1; assay: Inhibitory effect on outgrowth of MRRL-CH1 cell line at 5 uM concentration; No Effect; format: functional, cell-based; details: Manduca sexta; procedure, shortened: as §1
[6] = test system: MRRL-CH1; assay: Inhibitory effect on outgrowth of MRRL-CH1 cell line at 0.5 uM concentration; Reversible; format: functional, cell-based; details: Manduca sexta; procedure, shortened: as §1
[7] = test system: MRRL-CH1; assay: Inhibitory effect on outgrowth of MRRL-CH1 cell line at 5 uM concentration; Irreversible; format: functional, cell-based; details: Manduca sexta; procedure, shortened: as §1
[8] = test system: MRRL-CH1; assay: Inhibitory effect on outgrowth of MRRL-CH1 cell line at 1 uM concentration; Irreversible; format: functional, cell-based; details: Manduca sexta; procedure, shortened: as §1

SMILES | Inhibitory effect [1] | Inhibitory effect [2] | Concentration [3] | Concentration [4] | Inhibitory effect [5] | Inhibitory effect [6] | Inhibitory effect [7] | Inhibitory effect [8]
CCCCCCCCCC(=O)N[C@H](CN1CCOCC1)[C@H](O)c1ccccc1 | inactive | inactive | 20 µM | 50 µM | inactive |  |  | 
CCCCCCCCCC(=O)N[C@H](CN1CCOCC1)[C@H](O)c1ccc(OC(C)(C)C)cc1 |  |  |  |  |  | Reversible | Irreversible | Irreversible
CCCCCCCCCC(=O)N[C@H](CN1CCOCC1)[C@H](O)c1ccc(OC)cc1 |  |  |  |  |  | Reversible | Irreversible | Irreversible
CCCCCCCCCC(=O)N[C@H](CN1CCOCC1)[C@H](O)c1ccc2c(c1)OCO2 |  |  |  |  |  | Reversible | Irreversible | Irreversible
